Many of the other results were omitted from the sample, so hits are more common in it than they were.
Lung fibro prol: antiproliferative effect on LL 47 fibroblasts – human, LL 47 cells, CellTiter-Glo luminescence, primary screen; LL 47 human lung fibroblast viability, ATP luminescence; stronger effect = lower value; viability, % at 10 µM; hit rate 1.1% among 85,000;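 active = viability at or below 50% in the single dose screen; inactive = viability above 50%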;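 note: compound exposure lasted 72 h before the ATP readout; 100% = median luminescence of untreated cell-only wells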
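test system = LL 47 human lung fibroblasts | amount = 1,150 fibroblasts seeded per well | medium = 15% FBS in IMEM | times = overnight cell rest, 72 h compound treatment at 37 °C | measured by = CellTiter-Glo luminescence measuring cellular ATP | read-out = viability percentage against median untreated-cell control | benchmarks = cell-only wells, no compound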
H69AR inhibit: proliferation blockers of H69AR lung cancer cells, primary screen, cell-based, human, 86K library. H69AR lung tumor viability, ATP luminescence, 72 h; stronger effect = lower value. hit rate 6% among 85,000. viability, % at 10 µM. AID 598, 2007;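 active = viability at or below 40%; inactive = viability above 40%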;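 note: multidrug resistant small cell line overexpressing MRP-1 efflux transporter; 100% = mean luminescence of untreated control wells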
HCT116 PTEN-null: growth suppression of PTEN-null HCT116, primary screen, cell-based, CellTiter-Glo. HCT116 PTEN-null viability, 60 h; stronger effect = lower value. viability, % at 10 µM. hit rate 1.2% among 140,000. AID 827, 2007;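 active = viability at or below a set limit, 4 SD under the median of all tested compounds, cut at about 3.7% in these data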;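 note: PTEN knockout HCT116 line with beta catenin targeted HCT116 as companion control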
HCT116 bCat-KO: primary screen for growth suppressors in beta-catenin knockout HCT116 cells (colon tumor, human); HCT116 beta-catenin knockout viability, CellTiter-Glo, 60 h; stronger effect = lower value; viability, % at 10 µM; hit rate 1.5% among 140,000;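 active = viability at or under a set limit, the compound median less 4 SD, cut at about 6% in these data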;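 note: 0% = Hyamine 1622 control at 20 µM and 100% = untreated cell control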
Pyk2 oligo antag: antagonists of Pyk2 self-association, primary screen, Q293 cells, FERM NanoBiT luminescence, HTS | Protein-tyrosine kinase 2-beta (Homo sapiens), Q14289 | stronger effect = lower value | z-score (the deposit names both 25 µM and 10 µM) | hit rate 0.83% among 99,000 | AID 1347419, 2020;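 active = Z-score of -3 or lower, scaled per plate to the spread of control and sample wells; inactive = z-score above -3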;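 note: negative z-score means lost luminescence so less FERM oligomerization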
Target sequence (Q14289 whole entry, looked up): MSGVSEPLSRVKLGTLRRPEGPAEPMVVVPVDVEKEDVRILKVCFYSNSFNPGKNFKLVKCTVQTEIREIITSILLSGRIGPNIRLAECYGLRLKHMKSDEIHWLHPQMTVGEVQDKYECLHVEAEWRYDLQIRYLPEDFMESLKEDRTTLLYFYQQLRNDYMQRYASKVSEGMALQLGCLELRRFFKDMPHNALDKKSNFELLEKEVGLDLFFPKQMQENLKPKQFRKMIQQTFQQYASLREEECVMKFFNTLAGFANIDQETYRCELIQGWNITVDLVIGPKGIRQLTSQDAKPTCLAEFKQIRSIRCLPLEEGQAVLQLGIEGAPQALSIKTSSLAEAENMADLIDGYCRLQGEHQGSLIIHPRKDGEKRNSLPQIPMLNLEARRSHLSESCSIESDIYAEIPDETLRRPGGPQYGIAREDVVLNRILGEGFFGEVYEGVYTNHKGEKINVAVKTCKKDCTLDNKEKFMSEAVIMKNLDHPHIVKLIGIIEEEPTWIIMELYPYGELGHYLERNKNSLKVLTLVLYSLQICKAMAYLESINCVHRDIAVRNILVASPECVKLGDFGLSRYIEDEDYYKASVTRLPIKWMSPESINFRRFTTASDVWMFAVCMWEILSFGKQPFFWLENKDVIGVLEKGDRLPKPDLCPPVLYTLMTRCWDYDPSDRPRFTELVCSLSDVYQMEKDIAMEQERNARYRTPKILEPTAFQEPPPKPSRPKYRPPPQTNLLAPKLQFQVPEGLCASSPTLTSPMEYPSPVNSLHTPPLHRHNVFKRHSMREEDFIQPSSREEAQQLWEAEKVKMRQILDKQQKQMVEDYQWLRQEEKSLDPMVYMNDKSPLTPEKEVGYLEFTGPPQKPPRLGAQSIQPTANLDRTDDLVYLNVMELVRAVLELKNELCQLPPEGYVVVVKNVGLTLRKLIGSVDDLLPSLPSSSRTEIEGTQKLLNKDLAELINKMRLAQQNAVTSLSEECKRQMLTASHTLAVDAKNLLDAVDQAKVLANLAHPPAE
HUVEC inhibit: inhibitors of HUVEC proliferation, primary screen, cell-based, 384-well | CellTiter-Glo luminescence, 72 h; stronger effect = lower value | AID 648, 2007 | hit rate 1.1% among 86,000 | viability, % at 10 µM (by protocol);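 active = viability at or below 30%; inactive = viability above 30%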;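 note: 100% = median luminescence of DMSO-only cell control wells on each plate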
Active calls of the source: *; nt = no result shown.

SMILES | Lung fibro prol | H69AR inhibit | HCT116 PTEN-null | HCT116 bCat-KO | Pyk2 oligo antag | HUVEC inhibit
O=C1C2C3C=CC(CO)(O3)C2C(=O)N1c1ccccc1-c1ccccc1 (stereo unspecified) | 8.3* | 3.9* | 107 | 93 | -0.53 | 78
Cc1ccc(S(=O)(=O)/C(C#N)=C/c2c(N3CCN(C)CC3)nc3c(C)cccn3c2=O)cc1 | 95 | 90 | 96 | 94 | -0.88 | 74
O=C(c1ccc(Cl)cc1)N1CCN(c2ccc([N+](=O)[O-])c(NCc3cccnc3)c2)CC1 | nt | nt | nt | nt | -3.3* | nt
CCOC(=O)C1=C(c2ccccc2)Nc2ncnn2C1c1ccc(OC)c(OC)c1OC (stereo unspecified) | nt | nt | 105 | 99 | -0.97 | nt
COCC(=O)n1nc(-c2ccc(Cl)cc2)nc1NCc1ccc(F)cc1 | 79 | 33* | 75 | 68 | -1.8 | 58
CC(C)(C)OC(=O)COc1cc(O)c2c(=O)cc(-c3ccccc3)oc2c1 | nt | nt | 92 | 86 | nt | nt
O=C(Nc1cccc(-c2nc3ncccc3o2)c1)c1cc2ccccc2o1 | 108 | 16* | 77 | 94 | -2 | 49
C[C@H]1CC[C@H]2C(=O)N[C@H](Cc3ccccc3)C(=O)N2[C@@H]1c1ccccc1 | nt | nt | 95 | 100 | nt | nt
Cc1oc(-c2ccccc2F)nc1CN1CCC(C(=O)NCc2ccco2)CC1 | 101 | 38* | 89 | 78 | -0.06 | 101
CCc1nnc(NC(=O)C(=O)NCCOC(=O)c2ccccc2)s1 | nt | nt | 96 | 90 | 0.23 | nt
CCC(C(=O)NC1CCCC1)N(C(=O)Cn1nnc(-c2ccc(C)o2)n1)c1cnc2ccccc2c1 (stereo unspecified) | 86 | 5.0* | 62 | 14 | 3.4 | 97
Cc1cc(NC(=O)c2ccoc2C)no1 | 91 | 71 | 89 | 84 | -0.37 | 83
CCCN1C/C(=C/c2cccc([N+](=O)[O-])c2)C(=O)/C(=C/c2cccc([N+](=O)[O-])c2)C1 | nt | nt | 2.0* | 2.6* | -0.27 | nt
Cc1cc(NC(=O)c2cnn3c(C(F)(F)F)cc(-c4ccccc4)nc23)no1 | 94 | 38* | 71 | 78 | -2 | 89
O=C(O)c1ccccc1NS(=O)(=O)c1cccc2cccnc12 | 103 | 98 | 99 | 101 | -0.68 | 99
COc1ccc(NC(=O)N(CCO)Cc2cc3c(C)cc(C)cc3[nH]c2=O)cc1 | 101 | 51 | 79 | 75 | -0.38 | 87
COc1ccc2oc(C(=O)c3ccccc3)c(NC(=O)CN3CCN(C)CC3)c2c1 | 54 | 0.7* | 1.6* | 1.4* | 0.96 | 32
O=C(Nc1cccnc1)c1ccc(COc2ccccc2Br)o1 | 59 | 44 | 27 | 26 | -0.26 | 24*
O=C(CN1CCN(c2ncc(C(F)(F)F)cc2Cl)CC1)NCCNc1ncc(C(F)(F)F)cc1Cl | 102 | 3.8* | 74 | 79 | 0.57 | 76
Fc1ccccc1CSc1nnc(-c2cnccn2)n1Cc1ccco1 | 103 | 74 | 89 | 93 | nt | 98
CC(C)c1ccc(S(=O)(=O)/N=C2/C=C(Sc3ncn[nH]3)C(=O)c3ccccc32)cc1 | nt | nt | 11 | 2.1* | nt | nt
Cc1[nH]n2c(=O)cc(-c3ccc([N+](=O)[O-])cc3)nc2c1-c1ccccc1 | 53 | 15* | nt | nt | -0.59 | 8.6*
Cc1nn(Cc2c(Cl)cccc2Cl)c(C)c1NC(=O)c1cc(C(C)C)on1 | 35* | 7.7* | 30 | 64 | nt | 72
Cc1ccc(-c2cc(-c3ccc(Cl)cc3)c(C#N)c(N)n2)o1 | 71 | 7.1* | 55 | 44 | -0.54 | 58
CCn1cc([N+](=O)[O-])c(C(=O)Nc2nc(-c3ccc(C)cc3)c(C)s2)n1 | nt | nt | 3.3* | 6 | 0 | nt
SMILES | Lung fibro prol | H69AR inhibit | HCT116 PTEN-null | HCT116 bCat-KO | Pyk2 oligo antag | HUVEC inhibit
CCN(CC)c1ccc(C(=O)N/N=C(\C)c2ccc(OC)c(OC)c2)cc1 | nt | nt | 83 | 95 | nt | nt
O=C(COC(=O)c1ccccc1NCc1ccco1)Nc1ccc2c(c1)OCO2 | 97 | 67 | 89 | 90 | 0.23 | 84
CCCSc1nnc(Sc2nnnn2-c2ccccc2)s1 | 52 | 5.4* | 6 | 9 | -1.1 | 7.6*
CCOC(=O)C1=C(c2ccccc2)Nc2ncnn2C1c1cc(OC)ccc1OC (stereo unspecified) | 101 | 39* | 90 | 99 | -1.8 | 100
COc1ccc2c(=O)c3c(=O)n(Cc4ccco4)c(-c4cc(OC)c(OC)c(OC)c4)nc3oc2c1 | 78 | 13* | 49 | 54 | -1.8 | 70
Cc1ccc2[nH]c(=O)c(CN(CCCN3CCOCC3)C(=O)Nc3cccc(Cl)c3)cc2c1 | 64 | 20* | 33 | 40 | nt | 8.5*
C=CCn1c(=N)n(CC(O)COc2ccccc2OC)c2ccccc21 (stereo unspecified) | 94 | 75 | 75 | 60 | nt | 79
Cn1c(C(=O)OCC(=O)NCc2ccco2)cc2sccc21 | 97 | 82 | 94 | 100 | 0.85 | 74
CC1CCCC(=C\c2ccccc2)/C1=N/O (stereo unspecified) | nt | nt | 95 | 95 | nt | nt
COc1ccc(CC(=O)Nc2cccc(-c3nnc(-c4cccc(C)c4)o3)c2)cc1OC | 35* | 41 | 105 | 111 | -2 | 3.2*
Cc1ccc2nc(N(CCCN(C)C)C(=O)c3ccc4c(c3)CCCC4)sc2c1 | nt | nt | 1.0* | 3.4* | 0.61 | nt
COc1cc(CNC2CCCC2)cc(Cl)c1OCc1ccccc1F | nt | nt | 1.1* | 1.1* | 0.8 | nt
N#C/C(=C\c1ccc(Cl)s1)C(=O)N1CCN(c2ccccc2)CC1 | nt | nt | 100 | 101 | nt | nt
CCOC(=O)c1c(CN2CCN(Cc3ccccc3)CC2)n(C)c2cc(Br)c(OC)cc12 | 101 | 14* | 56 | 56 | -0.76 | 75
COc1cccc(-n2c(SCc3cc(=O)oc4cc(O)c(O)cc34)nc3ccccc3c2=O)c1 | nt | nt | 16 | 16 | -2.6 | nt
O=S1(=O)CC(O)C(N2CCCCC2)C1 (stereo unspecified) | 101 | 103 | 95 | 96 | 0.24 | 106
CC(C)(C)OC(=O)C1C(=O)CC(C)(O)C(C(=O)OC(C)(C)C)C1c1cccnc1 (stereo unspecified) | 101 | 73 | 87 | 96 | -0.84 | 100
O=C(Nc1cccc(NC(=O)c2ccc(-c3ccc(Br)cc3)o2)c1)c1ccccc1 | 72 | 55 | 6 | 15 | -0.28 | 58
CCN(CC)S(=O)(=O)c1cc([N+](=O)[O-])ccc1NNC(=O)Nc1ccc(Cl)c(Cl)c1 | 43* | 2.9* | 1.0* | 1.4* | -0.66 | 41
CCn1c(Cc2ccccc2)nnc1SCC(=O)Nc1ccc(OC)cc1 | 92 | 87 | 91 | 98 | 0.98 | 89
O=C(c1ccc(S(=O)(=O)c2ccc(F)cc2)c([N+](=O)[O-])c1)N1CCCCCC1 | nt | nt | 11 | 10 | nt | nt
CCCC(=O)Nc1ccc(C(=O)N/N=C/c2ccc([N+](=O)[O-])o2)cc1 | nt | nt | 1.9* | 2.7* | nt | nt
CCOC(=O)C1=CN(c2cccc(F)c2)C=C(C(=O)OCC)C1c1cc(OC)c(O)c([N+](=O)[O-])c1 | nt | nt | 79 | 88 | -2.2 | nt
CC1=NNC(=O)C1C(c1ccccc1)C(C#N)C#N (stereo unspecified) | 106 | 98 | 80 | 84 | 1.2 | 92
CCCN(CCO)Cc1cccc(Br)c1 | 38* | 87 | 92 | 98 | -0.01 | 88
SMILES | Lung fibro prol | H69AR inhibit | HCT116 PTEN-null | HCT116 bCat-KO | Pyk2 oligo antag | HUVEC inhibit
Cc1nnc(SCc2ccc(F)cc2)n1NC/C=C/c1ccccc1 | nt | nt | 78 | 58 | 1.2 | nt
CC(C)Oc1ccc(C(=O)NC2(C(F)(F)F)NC(=O)N(CCCc3ccccc3)C2=O)cc1 (stereo unspecified) | nt | nt | 79 | 86 | -1.4 | nt
COc1ccc(C(=O)Nc2cccc(N(C)S(C)(=O)=O)c2)cc1OC | 95 | 89 | 102 | 88 | 0.19 | 85
Cc1[nH]n(-c2c(Cl)cc(Cl)cc2Cl)c(=O)c1C=Nc1ccc(S(=O)(=O)N2CCOCC2)cc1 | nt | nt | 106 | 107 | -0.22 | nt
CCc1c(C#N)c(SCCC(=O)Nc2cccc(OC)c2)nc2c1C(=O)CC(C)(C)C2 | nt | nt | 84 | 98 | -2.4 | nt
O=c1[nH]c2ccccc2n1CCCN1CCN(C(c2ccccc2)c2ccccc2)CC1 | 75 | 27* | 9 | 5.6* | nt | 78

Screening results from PubChem.
